Bioassay records deposited in PubChem BioAssay by SRMLSC.
Lung fibro prol: antiproliferative effect on LL 47 fibroblasts – human, LL 47 cells, CellTiter-Glo luminescence, primary screen. LL 47 human lung fibroblast viability, ATP luminescence; hits give low values. 85,000 tested, 1.1% active. AID 719, 2007. viability, % at 10 µM;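 active = viability at or below 50% in the single dose screen; inactive = viability above 50%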;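 also: compound exposure lasted 72 h before the ATP readout; 100% = median luminescence of untreated cell-only wells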
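material = human LL 47 lung fibroblast cells | dosing = compounds added from tenfold dosing solution, 0.1% DMSO final | timing = overnight cell rest, 72 h compound treatment at 37 °C | measured by = CellTiter-Glo luminescence measuring cellular ATP | evaluation = % viability versus median cells-only luminescence | control set = cell-only wells, no compound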
H69AR inhibit: proliferation blockers of H69AR lung cancer cells, primary screen, cell-based, human, 86K library. H69AR lung tumor viability, ATP luminescence, 72 h; hits give low values. viability, % at 10 µM. 85,000 tested, 6% active. AID 598, 2007;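 active = viability at or below 40%; inactive = viability above 40%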;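 also: multidrug resistant small cell line overexpressing MRP-1 efflux transporter; 100% = mean luminescence of untreated control wells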
PTEN del growth: growth suppression of PTEN-null HCT116, primary screen, cell-based, CellTiter-Glo; AID 827, 2007; viability, % at 10 µM; 140,000 tested, 1.2% active; HCT116 PTEN-null viability, 60 h; hits give low values;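 active = viability at or below a set limit, 4 SD under the median of all tested compounds, cut at about 3.7% in these data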;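 also: PTEN knockout HCT116 line with beta catenin targeted HCT116 as companion control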
HUVEC prolif 384: inhibitors of HUVEC proliferation, primary screen, cell-based, 384-well. CellTiter-Glo luminescence, 72 h; hits give low values. viability, % at 10 µM (by protocol). 86,000 tested, 1.1% active;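 active = viability at or below 30%; inactive = viability above 30%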;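 also: 100% = median luminescence of DMSO-only cell control wells on each plate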
HCT116 bCat-KO: primary screen for growth suppressors in beta-catenin knockout HCT116 cells (colon tumor, human); HCT116 beta-catenin knockout viability, CellTiter-Glo, 60 h; hits give low values; viability, % at 10 µM; 140,000 tested, 1.5% active; AID 818, 2007;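 active = viability at or under a set limit, the compound median less 4 SD, cut at about 6% in these data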;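 also: 0% = Hyamine 1622 control at 20 µM and 100% = untreated cell control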
The depositor's hits bear a star; nt = no result given. The full list was thinned out, with hits kept by preference.

SMILES	Lung fibro prol	H69AR inhibit	PTEN del growth	HUVEC prolif 384	HCT116 bCat-KO
COc1ccc(Cc2nnc(N/N=C/c3ccc(O)cc3)[nH]c2=O)cc1OC	nt	nt	7	nt	5.5*
CC1(c2ccccc2)CC(C)(C)N2C(=O)/C(=C3\SC(=S)NC3=O)c3cccc1c32 (stereo unspecified)	nt	nt	68	nt	77
O=C(CCc1nc2ccccc2c(=O)[nH]1)OCc1ccc(Cl)cc1Cl	nt	nt	95	nt	95
CCOC(=O)C1=C(c2ccccc2)O/C(=C(/C#N)C(F)(F)F)S1	2.5*	1.7*	7	10*	8
COc1cccc(-c2ccc(SCC(=O)N3CCc4ccccc43)nn2)c1	nt	nt	90	nt	88
CCOCCCNC(=O)c1cc2sc(Cl)cc2n1CC	100	36*	65	63	59
CC(C)C[C@H](N)c1nnc(S(=O)(=O)Cc2ccc(F)cc2)o1	67	5.9*	91	100	88
Cc1cc(=O)[nH]c(-n2[nH]c3c(c2=O)CCCC3)n1	nt	nt	83	nt	83
CCOC(=O)c1cnc(SCC(=O)Nc2sc(C)c(C)c2C#N)nc1N	52	94	3.1*	61	2.8*
COc1ccc(/C=C2\CN(Cc3ccccc3)C/C(=C\c3ccc(OC)cc3OC)C2=O)c(OC)c1	nt	nt	2.7*	nt	4.8*
Cc1nc(SCC(=O)N2CCc3ccccc32)n[nH]1	104	110	106	104	96
COc1ccc(C(C(=O)NC2CCCCC2)N(C(=O)CCl)c2ccc(OC)cc2)cc1 (stereo unspecified)	nt	nt	0.8*	nt	1.4*
C=CCn1c(SCC(=O)c2[nH]c(C)c(C(=O)OCC)c2C)nc2scc(-c3ccccc3)c2c1=O	nt	nt	1.3*	nt	2.0*
COC(=O)c1ccc2nc(C)c(C)nc2c1	nt	nt	95	nt	98
O=C(N/N=C/C(Br)=C\c1ccccc1)c1ccc2nc[nH]c2c1	nt	nt	3.3*	nt	2.2*
Cc1ccccc1C(=O)NC1CCN(CC(=O)Nc2nccs2)CC1	94	16*	110	98	97
Cc1nc(-n2ncc(C#N)c2N)c2c3c(sc2n1)CCC3	96	80	2.0*	66	84
Cn1c(-c2ccc3c(c2)OCO3)cnc1NCc1ccccc1	87	24*	79	65	75
O=C(CCCCCn1c(=S)[nH]c2cc3c(cc2c1=O)OCO3)N1CCN(C2CCCCC2)CC1	4.8*	2.2*	2.7*	49	8
CCCCN(CC)S(=O)(=O)c1ccc(C(=O)Nc2nnc(-c3cccs3)o2)cc1	62	35*	17	5.0*	16
C=CCNC(=O)/C(C#N)=C\c1cc(Cl)c(OCC)c(OC)c1	nt	nt	25	nt	27
Cc1noc(C)c1COc1ccc(C(=O)OCC(=O)Nc2cccc(S(=O)(=O)N3CCOCC3)c2)cc1	nt	nt	89	nt	90
Cc1ccc(-c2c[n+](CC(=O)OCc3ccccc3)c3n2CCC3)cc1	nt	nt	100	nt	94
Cc1ccc(SCC(=O)NC(=O)Nc2ccc3c(c2)OCCO3)c(C)c1	nt	nt	107	nt	98
COc1cccc(-c2nnc(NC(=O)c3ccc(S(=O)(=O)N4CCOCC4)cc3)o2)c1	69	20*	14	15*	15
SMILES	Lung fibro prol	H69AR inhibit	PTEN del growth	HUVEC prolif 384	HCT116 bCat-KO
COc1ccc(-c2nc(=S)[nH][nH]2)cc1	100	77	94	98	91
O=C1C2=C(NC(=S)NC2c2ccc(Cl)cc2)NC(c2ccc(Cl)cc2)N1c1ccc(Cl)cc1 (stereo unspecified)	98	0.1*	22	7.6*	13
COc1cccc(/C=N/Nc2ncnc3scc(-c4ccccc4)c23)c1O	nt	nt	14	nt	9
Cc1ccc(Cn2c(SCC(=O)Nc3cc(C)on3)nc3ccccc3c2=O)cc1	36*	17*	85	53	82
COC(=O)C(CC(=O)c1ccc(Br)cc1)n1ccnc1 (stereo unspecified)	28*	88	2.7*	69	2.6*
O=C(O)CCC(=O)NNc1ccccc1[N+](=O)[O-]	nt	nt	99	nt	83
Cc1ccc(NC(=O)COC(=O)/C(=C/c2cccs2)c2cccs2)cc1S(=O)(=O)N(C)C	nt	nt	59	nt	60
OC(COCCOc1ccc(Br)cc1)CN1CCN(Cc2ccccc2)CC1 (stereo unspecified)	nt	nt	19	nt	18
CC(=O)OCCCN1c2ccccc2Nc2nnc(-c3ccccc3)cc21	88	39*	71	67	79
N#Cc1cc2c(nc1SCC(=O)Nc1sc3c(c1C#N)CCC3)CCCCC2	86	20*	75	79	84
CCCNC(=O)c1ccccc1NC(=O)c1ccccc1N(C)S(=O)(=O)c1ccc(C)cc1	nt	nt	45	nt	50
C(=C\c1nc(N2CCCCCC2)c2ccccc2n1)/c1ccccc1	nt	nt	8	nt	3.3*
CCCc1cc(-c2[nH]ncc2-c2ccc3c(c2)OCCCO3)c(O)cc1OC	80	18*	62	5.5*	63
O=c1c2ccccc2sn1-c1cc(S(=O)(=O)N2CCOCC2)ccc1N1CCCC1	55	1.0*	98	73	87
O=C(Nc1ccccc1)c1nnsc1S(=O)c1ccc(Cl)cc1 (stereo unspecified)	nt	nt	2.2*	nt	7
CCCCN1C(=O)C(NC(C)=O)c2cc(Br)ccc21 (stereo unspecified)	100	24*	65	95	62
Nc1ccc2nc(-c3ccc(N)c(Cl)c3)[nH]c2c1	105	50	65	86	66
O=C(CC(=O)c1ccccc1O)c1ccc(F)cc1	nt	nt	46	nt	54
CC(=O)Nc1nonc1-c1nc2ccccc2n1Cc1ccccc1	nt	nt	73	nt	75
CCOC(=O)c1nnn(-c2nonc2-n2cccc2)c1CCl	35*	1.5*	85	3.3*	85
S=C(N/N=C/c1ccccc1)N1CCOCC1	nt	nt	80	nt	81
CCCSc1cc(NCCOC(=O)CCC)c([N+](=O)[O-])c2nonc12	nt	nt	21	nt	21
CSc1nc(-c2ccc(C)cc2)nc(C(Cl)Cl)n1	nt	nt	1.1*	nt	1.1*
O=S(=O)(Nc1cc(C(F)(F)F)ccc1N1CCOCC1)c1ccc2ccccc2c1	nt	nt	72	nt	74
Cc1nc(Cl)c2c(n1)NC1=C(O2)C(=O)CCC1	nt	nt	99	nt	99
COc1cc(OC)c(OC)cc1/C=C/C(=O)c1ccc(NS(=O)(=O)c2ccc(C)cc2)cc1	nt	nt	30	nt	33
CCSc1nnnn1-c1ccccc1	100	99	96	91	92
COc1ccc(C)cc1NS(=O)(=O)c1ccc(Br)s1	88	22*	70	61	86
